This is an account of results in ChEMBL document CHEMBL1157808, “Synthesis and biological evaluation of phenolic 4,5-dihydroisoxazoles and 3-hydroxy ketones as estrogen receptor alpha and beta agonists” (Bioorg Med Chem, 2010).

Experiment [1] concerns the target T1, Estrogen receptor (Homo sapiens) (UniProt P03372).
T1 sequence (whole entry): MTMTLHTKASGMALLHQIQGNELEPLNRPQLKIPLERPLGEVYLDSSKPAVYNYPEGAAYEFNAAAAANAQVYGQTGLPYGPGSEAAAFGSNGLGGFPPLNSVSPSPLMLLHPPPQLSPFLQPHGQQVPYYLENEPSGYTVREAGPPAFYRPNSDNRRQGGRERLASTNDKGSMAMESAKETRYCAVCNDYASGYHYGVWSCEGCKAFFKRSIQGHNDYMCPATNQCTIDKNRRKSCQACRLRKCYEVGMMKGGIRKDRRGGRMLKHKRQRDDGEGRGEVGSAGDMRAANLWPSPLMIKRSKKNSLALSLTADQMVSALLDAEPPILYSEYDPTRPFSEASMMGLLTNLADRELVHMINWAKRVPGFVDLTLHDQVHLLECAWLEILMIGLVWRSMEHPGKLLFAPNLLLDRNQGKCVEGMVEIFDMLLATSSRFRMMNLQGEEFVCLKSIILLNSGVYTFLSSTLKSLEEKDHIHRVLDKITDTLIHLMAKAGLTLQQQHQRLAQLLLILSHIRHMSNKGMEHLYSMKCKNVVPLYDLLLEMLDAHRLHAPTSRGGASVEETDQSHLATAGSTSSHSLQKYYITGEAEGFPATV
The experiment in a line: Agonist activity at ERalpha expressed in HEK293 cells at 10 uM after 24 hrs by luciferase reporter gene assay relative to 3,17-beta-estradiol. The format is functional, cell-based. Summed up:
(§1)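 HEK293 cells (no endogenous ER) in phenol-free DMEM with 5% delipidated FBS were transfected for 4 h with 5 ng ERα or ERβ expression vector, 75 ng pERE2TATA-LUC reporter and 20 ng pCMVβ. Cells then received 10 μM compound, 10 nM E2 or vehicle (0.1% v/v) for 24 h. Luciferase was normalized to β-galactosidase and expressed as 100% × (test − vehicle)/(E2 − vehicle). Values are means of at least three independent transfections.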

Experiment [2] concerns the target Estrogen receptor beta (Homo sapiens) (UniProt Q92731). The experiment in a line: Agonist activity at ERbeta expressed in HEK293 cells at 10 uM after 24 hrs by luciferase reporter gene assay relative to 3,17-beta-estradiol. The experiment is classed as functional, cell-based. In short, it runs like this:
as §1
(A reporter such as luciferase makes a cellular process visible.)

The species entered for a further experiment is Homo sapiens. The experiment in a line: Selectivity ratio of relative binding affinity for human ERalpha to relative binding affinity for human ERbeta. In short, it runs like this:
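COS-1 cells in DMEM with 10% delipidated FBS were transfected for 24 h with human ERα or ERβ vector (pSG5-hERα/β). Cells were washed, lysed in 0.5 M NaOH at 56 °C for 15 min and counted by scintillation, with nonspecific binding subtracted.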

SMILES strings stand for the structures.

Sequence of Estrogen receptor beta (Homo sapiens) (Q92731 whole entry): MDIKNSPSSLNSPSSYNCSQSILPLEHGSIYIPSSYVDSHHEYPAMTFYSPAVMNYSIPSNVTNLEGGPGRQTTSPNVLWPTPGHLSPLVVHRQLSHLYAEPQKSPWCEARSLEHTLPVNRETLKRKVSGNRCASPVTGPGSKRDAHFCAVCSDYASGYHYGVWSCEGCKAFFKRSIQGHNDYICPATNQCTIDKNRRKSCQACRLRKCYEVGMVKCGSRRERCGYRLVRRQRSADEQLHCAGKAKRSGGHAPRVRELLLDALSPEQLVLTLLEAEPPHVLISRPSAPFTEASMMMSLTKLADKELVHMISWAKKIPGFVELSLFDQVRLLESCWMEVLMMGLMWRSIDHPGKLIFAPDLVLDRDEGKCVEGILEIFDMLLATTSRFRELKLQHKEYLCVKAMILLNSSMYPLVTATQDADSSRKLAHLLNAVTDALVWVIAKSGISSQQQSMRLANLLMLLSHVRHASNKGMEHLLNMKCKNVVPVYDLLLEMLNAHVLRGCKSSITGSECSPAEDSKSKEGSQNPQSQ

Turning to `O=C(CCCc1ccc(O)c(O)c1)CC(O)Cc1ccc(O)cc1` (racemic), the Activity is 0.5% in experiment [1] and -0.6% in experiment [2].

For `Oc1ccc(CCCC2=NOC(Cc3ccccc3)C2)cc1O` (single isomer, unassigned; 27b), the Activity in experiment [1] was 2.1%; in experiment [2], -1.3%. Regarding `O=C(CCc1ccccc1O)CC(O)CCc1ccccc1` (racemic), the Activity in experiment [1] came to 4%; in experiment [2], 1.1%. For the molecule `Oc1ccc(CCC2=NOC(Cc3ccc(F)cc3)C2)cc1` (single isomer, unassigned), the Activity came out at 5.7% in experiment [1] and 4.4% in experiment [2].

`Oc1ccc(CC2CC(CCCc3ccc(O)c(O)c3)=NO2)cc1` (single isomer, unassigned; 28b): the values for the Activity in experiment [1] and in experiment [2] were 1.4% and -0.7%, respectively. On the same counts, the results for `O=C(CCCc1ccccc1)CC(O)Cc1ccc(O)cc1` (racemic) are 16% and 2.4%.

In the case of `Fc1ccc(CC2CC(CCc3ccccc3)=NO2)cc1` (single isomer, unassigned), the Activity turned out to be 28.9% in experiment [1] and 7.4% in experiment [2].

Turning to `O=C(CCc1ccc(O)cc1)CC(O)Cc1ccc(F)cc1` (racemic), the Activity came out at 28.6% in experiment [1] and 21.2% in experiment [2]. `CC1(c2ccccc2)CC(CCc2ccccc2O)=NO1` (single isomer, unassigned; 37b): the Activity worked out at 21.7% in experiment [1] and 30% in experiment [2]. In the case of `Oc1ccccc1CCC1=NOC(Cc2ccccc2)C1` (single isomer, unassigned), the Activity in experiment [1] turned out to be 39.7%; in experiment [2], 30.5%. On the same counts, the results for `O=C(CCc1ccccc1)CC(O)Cc1ccc(O)cc1` (racemic) are 51.4% and 6.1%. On the same counts, the results for `Oc1ccc(CC2CC(CCCc3ccccc3)=NO2)cc1` (single isomer, unassigned; 25b) are 97.2% and 17%. On the same counts, the results for `Oc1ccc(CCCC2=NOC(Cc3ccccc3)C2)cc1O` (single isomer, unassigned; 27a) are 0.3% and 1.3%. With `O=C(CCCc1ccc(O)cc1)CC(O)Cc1ccc(O)cc1` (stereo in doubt; form 2), the Activity in experiment [1] worked out at 15.4%; in experiment [2], 1.8%. On the same counts, the results for `CC(O)(CC(=O)CCc1ccc(O)cc1)c1ccccc1` (racemic) are 80.3% and 116%. On the same counts, the results for `c1ccc(CCC2=NOC(c3ccccc3)C2)cc1` (single isomer, unassigned) are 11.2% and 8.1%.

`Oc1ccc(CCC2=NOC(Cc3ccccc3)C2)cc1` (single isomer, unassigned; 3a): the Ratio in the experiment listed under Homo sapiens worked out at 6. Take `c1ccc(CCC2=NOC(CCc3ccccc3)C2)cc1` (stereo not drawn): the Activity was 43.9% in experiment [1] and -0.4% in experiment [2]. On the same counts, the results for `Oc1ccc(CC2CC(CCc3ccccc3)=NO2)cc1` (stereo not drawn) are 105% and 42.4%.

Regarding `c1ccc(CCCC2=NOC(c3ccccc3)C2)cc1` (stereo in doubt; 43a), in experiment [2], the Activity is -3.1%. As for `Oc1ccc(CCCC2=NOC(Cc3ccc(O)cc3)C2)cc1` (stereo in doubt; 26a), the Activity is 14.4% in experiment [1] and -0.9% in experiment [2]. On the same counts, the results for `CC1(c2ccccc2)CC(CCc2ccc(O)cc2)=NO1` (single isomer, unassigned; 39b) are 18.7% and 37.4%. As for `Oc1ccc(CCCC2=NOC(Cc3ccccc3)C2)cc1` (single isomer, unassigned), the Activity in experiment [1] was found to be 75.1%; in experiment [2], 19.8%. Regarding `Oc1ccc(CCC2=NOC(CCc3ccccc3)C2)cc1` (single isomer, unassigned), the figures for the Activity in experiment [1] and in experiment [2] were 62.8% and 15.4%, respectively. On the same counts, the results for `O=C(CCc1ccccc1O)CC(O)Cc1ccc(F)cc1` (racemic) are 21.6% and 11.1%.

As for `CC1(c2ccccc2)CC(CCc2ccccc2O)=NO1` (single isomer, unassigned; 37a), the Activity in experiment [1] is 11.8%; in experiment [2] it was -0.4%. On the same counts, the results for `c1ccc(CCCC2=NOC(Cc3ccccc3)C2)cc1` (stereo not drawn) are 28.1% and 5.1%. On the same counts, the results for `Oc1ccc(CC2CC(CCCc3ccccc3)=NO2)cc1` (single isomer, unassigned; 25a) are 67.1% and 4.7%. On the same counts, the results for `O=C(CCc1ccccc1)CC(O)c1ccccc1` (single isomer, unassigned) are 25.3% and 2.8%.

On to `c1ccc(CCC2=NOC(Cc3ccccc3)C2)cc1` (single isomer, unassigned), for which the Activity in experiment [1] was 38.2%; in experiment [2], 1.3%. As for `Oc1ccc(CCCC2=NOC(Cc3ccc(O)cc3)C2)cc1` (single isomer, unassigned), the Activity came out at 13.6% in experiment [1] and 10.6% in experiment [2].

Take `O=C(CCCc1ccccc1)CC(O)c1ccccc1` (stereo in doubt; 48a): in the experiment listed under Homo sapiens, the Ratio was 0.7. As to `Oc1cccc(CCC2=NOC(CCc3ccccc3)C2)c1` (single isomer, unassigned), the values for the Activity in experiment [1] and in experiment [2] were 3% and 3.6%, respectively. On the same counts, the results for `O=C(CCc1ccccc1O)CC(O)Cc1ccccc1` (racemic) are 45.2% and 5.1%. On the same counts, the results for `CC1(c2ccccc2)CC(CCc2ccccc2)=NO1` (single isomer, unassigned; 36b) are 10.9% and -7.3%. Turning to `Oc1ccc(CCCC2=NOC(c3cccc(O)c3)C2)cc1` (single isomer, unassigned), the Activity in experiment [1] is 32.9%; in experiment [2] it was -0.9%. On the same counts, the results for `Oc1ccc(CCC2=NOC(CCc3ccccc3)C2)cc1` (stereo in doubt; 18b) are 15.8% and 0.8%. On the same counts, the results for `Oc1cccc(CCC2=NOC(CCc3ccccc3)C2)c1` (stereo in doubt; 17a) are 8.3% and 2.6%. On the same counts, the results for `O=C(CCCc1ccc(O)cc1)CC(O)Cc1ccc(O)cc1` (stereo in doubt; 32b) are 2.8% and -1.6%. Regarding `O=C(CCCc1ccc(O)cc1)CC(O)Cc1ccc(O)cc1` (stereo in doubt; form 1), the Activity in experiment [1] was 87.4%; in experiment [2] it was 108%. On the same counts, the results for `Oc1ccccc1CCC1=NOC(CCc2ccccc2)C1` (single isomer, unassigned) are 4.5% and 4.2%.

With `Oc1ccccc1CCC1=NOC(CCc2ccccc2)C1` (stereo in doubt; 16b), the Activity was determined as 21.8% in experiment [1] and 2.6% in experiment [2]. On the same counts, the results for `CC1(c2ccccc2)CC(CCc2cccc(O)c2)=NO1` (single isomer, unassigned; 38a) are 21.6% and 0.5%. Regarding `O=C(CCCc1ccc(O)c(O)c1)CC(O)Cc1ccccc1` (racemic), the Activity is -0.5% in experiment [1] and -0.8% in experiment [2]. On the same counts, the results for `Oc1ccc(CC2CC(CCCc3ccc(O)c(O)c3)=NO2)cc1` (single isomer, unassigned; 28a) are 1.7% and -1.1%. For the molecule `CC1(c2ccccc2)CC(CCc2ccccc2)=NO1` (single isomer, unassigned; 36a), the Activity in experiment [1] was 8.1%; in experiment [2], -20%. On the same counts, the results for `Oc1ccccc1CCC1=NOC(Cc2ccc(F)cc2)C1` (stereo not drawn) are 11.1% and -2.4%.

`CC(O)(CC(=O)CCc1ccccc1)c1ccccc1` (racemic): the Activity in experiment [1] turned out to be 52.1%; in experiment [2], 38.4%. On the same counts, the results for `Oc1ccc(CCCC2=NOC(c3cccc(O)c3)C2)cc1` (stereo in doubt; 47b) are 27.6% and 7.2%. Regarding `CC1(c2ccccc2)CC(CCc2ccc(O)cc2)=NO1` (single isomer, unassigned; 39a), the Activity came out at 39.7% in experiment [1] and 18% in experiment [2].

As to `O=C(CCCc1ccc(O)cc1)CC(O)c1cccc(O)c1` (single isomer, unassigned), the Activity came out at 49.3% in experiment [1] and 43.5% in experiment [2]. On the same counts, the results for `Oc1ccc(CCCC2=NOC(Cc3ccccc3)C2)cc1` (stereo in doubt; 24a) are 154% and 78.2%.

As to `CC1(c2ccccc2)CC(CCc2cccc(O)c2)=NO1` (single isomer, unassigned; 38b), the values for the Activity in experiment [1] and in experiment [2] were 7.1% and -2.9%, respectively.
